Measured values taken from ChEMBL document CHEMBL4196108, “5-Aroylindoles Act as Selective Histone Deacetylase 6 Inhibitors Ameliorating Alzheimer's Disease Phenotypes” (J Med Chem, 2018).
Activity calls are given as the source filed them. The rule behind the calls is not given here.

Columns and labels:
[1] = Plasma concentration in Sprague-Dawley rat at 50 mg/kg, po after 3 hrs by HPLC-MS/MS analysis; assay type: ADME, organism-based
[2] = Drug uptake in Sprague-Dawley rat brain at 50 mg/kg, po after 1 hr by HPLC-MS/MS analysis; assay type: ADME, organism-based; conditions: read-out: Drug uptake
[3] = test system: Mus musculus; assay: In vivo inhibition of HDAC6 in 3xTg-AD transgenic mouse brain hippocampal CA1 region assessed as downregulation of scopolamine-mediated increase in Tau phosphorylation at Ser396 residue at 50 mg/kg, po administered daily for 3 months by immunohistochemical analysis; assay type: functional, organism-based
Procedure, shortened: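 Female 3xTg-AD mice, standard diet to 6 months of age, then 50 mg/kg orally once daily for three months; memantine 30 mg/kg in water as comparator. Brains removed and hippocampal CA1 sections immunostained for acetyl-α-tubulin and phospho-tau Ser396 and Ser404. Mean ± STD; one-way ANOVA.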

[4] = molecular target: T1, Protein deacetylase HDAC6 (Mus musculus) (UniProt Q9Z2V5); assay: Inhibition of HDAC6 in mouse Neuro-2a cells transfected with pCAX FLAG APP and pRK5-EGFP-Tau P301L plasmids assessed as inhibition of Tau P301L mutant phosphorylation at Ser404 residue at 1 uM after 24 hrs by Western blot analysis; assay type: cell-based
T1 sequence (whole entry): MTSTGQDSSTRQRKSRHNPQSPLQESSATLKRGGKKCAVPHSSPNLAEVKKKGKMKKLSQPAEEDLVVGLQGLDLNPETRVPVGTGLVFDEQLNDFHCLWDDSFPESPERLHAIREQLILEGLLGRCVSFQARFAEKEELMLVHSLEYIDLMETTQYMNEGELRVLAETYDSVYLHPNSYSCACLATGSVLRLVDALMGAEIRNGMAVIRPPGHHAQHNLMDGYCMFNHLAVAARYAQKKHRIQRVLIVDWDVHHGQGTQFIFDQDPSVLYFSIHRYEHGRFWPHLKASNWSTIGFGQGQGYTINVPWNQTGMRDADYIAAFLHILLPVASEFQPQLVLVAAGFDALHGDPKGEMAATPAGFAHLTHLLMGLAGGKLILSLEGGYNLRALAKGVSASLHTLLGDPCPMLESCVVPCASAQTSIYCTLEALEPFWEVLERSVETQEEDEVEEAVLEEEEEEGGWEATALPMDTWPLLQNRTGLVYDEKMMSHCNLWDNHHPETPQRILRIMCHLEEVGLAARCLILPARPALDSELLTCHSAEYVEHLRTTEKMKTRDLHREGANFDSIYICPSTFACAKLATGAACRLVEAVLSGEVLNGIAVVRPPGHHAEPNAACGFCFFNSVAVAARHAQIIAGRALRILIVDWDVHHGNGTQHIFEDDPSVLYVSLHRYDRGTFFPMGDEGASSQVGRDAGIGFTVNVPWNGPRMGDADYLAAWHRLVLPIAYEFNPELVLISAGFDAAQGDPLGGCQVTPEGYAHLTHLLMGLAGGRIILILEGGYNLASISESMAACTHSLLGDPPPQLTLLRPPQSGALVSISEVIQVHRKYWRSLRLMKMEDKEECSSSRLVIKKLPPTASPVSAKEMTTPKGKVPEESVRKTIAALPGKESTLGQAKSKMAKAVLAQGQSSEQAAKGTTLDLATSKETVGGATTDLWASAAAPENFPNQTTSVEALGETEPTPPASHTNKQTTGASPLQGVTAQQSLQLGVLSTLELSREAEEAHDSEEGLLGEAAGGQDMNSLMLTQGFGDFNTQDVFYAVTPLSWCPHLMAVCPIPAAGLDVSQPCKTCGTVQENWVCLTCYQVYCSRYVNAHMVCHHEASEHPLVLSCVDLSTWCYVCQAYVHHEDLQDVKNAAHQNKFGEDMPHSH
Procedure, shortened: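 SH-SY5Y or Neuro-2a cells cotransfected 24 h with pCAX APP695 and pRK5-EGFP-Tau P301L, then treated 24 h at 1 µM. 20 µg lysate protein immunoblotted for APP and phospho-tau Ser396/Ser404. Mean ± STD of three independent experiments; Student's t-test.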

[5] = molecular target: T2, Protein deacetylase HDAC6 (Homo sapiens) (UniProt Q9UBN7); assay: Inhibition of HDAC6 in human SH-SY5Y cells transfected with pCAX FLAG APP and pRK5-EGFP-Tau P301L plasmids assessed as suppression of phosphorylated tau P301L mutant-induced apoptosis by measuring accumulation at sub-G1 phase at 0.01 uM after 24 hrs by propidium iodide staining-based flow cytometry (reference value: 22.01%); assay type: cell-based; set-up: scale not given: the % may be the effect or the level left
T2 sequence (whole entry): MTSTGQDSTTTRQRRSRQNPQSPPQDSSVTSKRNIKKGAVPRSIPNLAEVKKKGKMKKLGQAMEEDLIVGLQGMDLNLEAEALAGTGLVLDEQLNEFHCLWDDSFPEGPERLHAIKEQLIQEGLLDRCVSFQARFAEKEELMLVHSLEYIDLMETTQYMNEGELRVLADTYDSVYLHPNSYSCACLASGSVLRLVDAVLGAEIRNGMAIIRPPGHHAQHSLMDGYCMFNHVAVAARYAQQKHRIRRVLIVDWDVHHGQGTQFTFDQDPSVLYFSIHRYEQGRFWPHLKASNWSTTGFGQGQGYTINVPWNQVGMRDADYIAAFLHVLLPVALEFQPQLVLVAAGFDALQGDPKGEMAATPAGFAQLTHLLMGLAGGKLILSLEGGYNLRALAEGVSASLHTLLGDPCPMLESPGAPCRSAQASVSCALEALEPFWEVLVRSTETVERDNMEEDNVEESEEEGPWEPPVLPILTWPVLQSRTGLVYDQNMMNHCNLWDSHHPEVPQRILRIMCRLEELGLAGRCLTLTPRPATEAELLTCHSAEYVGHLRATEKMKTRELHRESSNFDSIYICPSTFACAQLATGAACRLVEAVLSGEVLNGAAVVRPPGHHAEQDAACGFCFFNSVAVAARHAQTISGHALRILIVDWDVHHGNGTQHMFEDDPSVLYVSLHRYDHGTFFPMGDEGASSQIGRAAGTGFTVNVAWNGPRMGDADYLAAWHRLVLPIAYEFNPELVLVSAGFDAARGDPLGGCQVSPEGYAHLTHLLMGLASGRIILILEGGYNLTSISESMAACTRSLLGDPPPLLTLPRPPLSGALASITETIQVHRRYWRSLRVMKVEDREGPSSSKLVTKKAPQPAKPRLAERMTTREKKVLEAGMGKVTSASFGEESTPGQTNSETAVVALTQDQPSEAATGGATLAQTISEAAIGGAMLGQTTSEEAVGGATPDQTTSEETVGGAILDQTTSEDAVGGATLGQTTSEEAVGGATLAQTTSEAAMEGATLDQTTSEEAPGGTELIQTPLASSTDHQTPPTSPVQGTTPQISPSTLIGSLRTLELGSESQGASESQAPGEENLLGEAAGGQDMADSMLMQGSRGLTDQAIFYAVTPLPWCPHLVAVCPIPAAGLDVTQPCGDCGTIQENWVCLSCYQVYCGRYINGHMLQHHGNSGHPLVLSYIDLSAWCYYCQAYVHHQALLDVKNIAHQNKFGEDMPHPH

## COc1ccc(C(=O)c2ccc3c(ccn3Cc3ccc(C(=O)NO)cc3)c2)cc1
[1]
  concentration at 3 h: 7.3 ng/mL
[2]
  concentration at 1 h: 10.4 ng/g
[3]
  inhibition: Active
[4]
  inhibition: Active
[5]
  Activity: 15.6%
